Publication PMC4931877 (The Journal of Pharmacology and Experimental Therapeutics, 2016)

Assay: SAD study safety and tolerability
Type: in vivo, human
How it was run: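 Single-dose subjects, placebo-controlled and double-blind, were assessed by vital signs, physical examination, 12-lead ECG and clinical laboratory tests. AEs were spontaneously reported or elicited, and their onset, duration, intensity, seriousness, relatedness and action taken were recorded. AEs were tabulated by MedDRA 12.1 system organ class and preferred term.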

## CNc1nc(Nc2ccc(-n3cnc(C)n3)c(OC)c2)nc2c1CC[C@H]2c1ccc(F)cc1 [BMS-932481, (S)-7-(4-fluorophenyl)-N2-(3-methoxy-4-(3-methyl-1H-1,2,4-triazol-1-yl)phenyl)-N4-methyl-6,7-dihydro-5H-cyclopenta[d]pyrimidine-2,4-diamine]
  findings on ECG parameters: no clinical relevant findings
10 mg
  AEs: 3 (50.0) n (%)
  Deaths: 0 n (%)
  Discontinuation due to AEs: 0 n (%)
  Drug-related AEs: 0 n (%)
  SAEs: 0 n (%)
30 mg
  AEs: 2 (33.3) n (%)
  Deaths: 0 n (%)
  Discontinuation due to AEs: 0 n (%)
  Drug-related AEs: 0 n (%)
  SAEs: 0 n (%)
100 mg
  AEs: 1 (16.7) n (%)
  Deaths: 0 n (%)
  Discontinuation due to AEs: 0 n (%)
  Drug-related AEs: 0 n (%)
  SAEs: 0 n (%)
300 mg P2 (cross-over phase 2)
  AEs: 0 n (%)
  Deaths: 0 n (%)
  Discontinuation due to AEs: 0 n (%)
  Drug-related AEs: 0 n (%)
  SAEs: 0 n (%)
300 mg P3 (cross-over phase 3)
  AEs: 1 (16.7) n (%)
  Deaths: 0 n (%)
  Discontinuation due to AEs: 0 n (%)
  Drug-related AEs: 0 n (%)
  SAEs: 0 n (%)
300 mg P (cross-over phase 1)
  AEs: 0 n (%)
  Deaths: 0 n (%)
  Discontinuation due to AEs: 0 n (%)
  Drug-related AEs: 0 n (%)
  SAEs: 0 n (%)
600 mg
  AEs: 0 n (%)
  Deaths: 0 n (%)
  Discontinuation due to AEs: 0 n (%)
  Drug-related AEs: 0 n (%)
  SAEs: 0 n (%)
900 mg
  AEs: 3 (50.0) n (%)
  Deaths: 0 n (%)
  Discontinuation due to AEs: 0 n (%)
  Drug-related AEs: 1 (16.7) n (%)
  SAEs: 0 n (%)
900 mg C (CSF panel)
  Deaths: 0 n (%)
  Discontinuation due to AEs: 0 n (%)
  Drug-related AEs: 1 (10.0) n (%)
  SAEs: 0 n (%)
900 mg El (elderly)
  AEs: 0 n (%)
  Deaths: 0 n (%)
  Discontinuation due to AEs: 0 n (%)
  Drug-related AEs: 0 n (%)
  SAEs: 0 n (%)
1200 mg
  AEs: 0 n (%)
  Deaths: 0 n (%)
  Discontinuation due to AEs: 0 n (%)
  Drug-related AEs: 0 n (%)
  SAEs: 0 n (%)
10 to 1200 mg, healthy subjects
  tolerability after a single dose: generally well tolerated
All treated
  AEs: 17 (27.9) n (%)
  Deaths: 0 n (%)
  Discontinuation due to AEs: 0 n (%)
  Drug-related AEs: 2 (3.3) n (%)
  SAEs: 0 n (%)
Two participants
  participants with drug-related AEs: 3.3%
